From publication PMC3962796 (Environmental science & technology, 2013)
Like-named read-outs stand apart in the source and are kept apart here.

Key:
[1] = assay type: in vivo, male Sprague-Dawley rats; details: for half-life: male, Sprague-Dawley, rat, inhaled or intranasal, 1.8 ug
In short: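 Male Sprague-Dawley rats (237.6 ± 1.6 g; n=4/group) were exposed nose-only to test compound vapor. The vapor came from air at 4.0 L/min bubbled through the neat compound at 25.0°C, then diluted to 10.0 L/min. Exposure was 1 h, a 1 h break, then 1 h. Shams breathed filtered air. Rats were killed 0, 4 and 8 h post exposure, shams at 2 and 6 h. Lung, liver and serum were PLE-extracted and analysed by GC-MS SIM. Results were blank/surrogate-corrected and lipid-normalized. Analysis used t-tests (p<0.05) and Gauss-Newton non-linear regression.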

[2] = cited from earlier work; for half-life after inhalation exposure (tissues overall): administered as part of Aroclor mixture, same duration of inhalation exposure, Figure S2
[3] = two-component exponential decay; blood, liver and muscle; intravenous; cited from earlier work
[4] = first order model fit, lipid weight basis

Oc1ccc(-c2cccc(Cl)c2)cc1Cl [4-OH-CB11, 3,3′-dichlorobiphenyl-4-ol]
ratio of 4-OH-CB11 to CB11 in liver ([1]; 0 h post exposure): 0.7±0.0
mean liver 4-OH-CB11 level relative to sentinel rats ([1]; 4 h group vs sentinel rats): 15 fold
mean liver 4-OH-CB11 level relative to sham rats ([1]; 4 h group vs sham-exposed, not statistically significant): 4 fold
ratio of 4-OH-CB11 to CB11 in liver ([1]; 4 h post exposure): 0.9±0.2
ratio of 4-OH-CB11 to CB11 in liver ([1]; 8 h post exposure): 1.1±0.1
detection of 4-OH-CB11 in liver ([1]; liver of all PCB-exposed animals): detected
detection of 4-OH-CB11 in lung ([1]; lung samples of exposed rats): not detected
detection of 4-OH-CB11 in serum ([1]; serum samples of exposed rats): not detected

Clc1ccccc1-c1ccccc1 [CB1, monochlorobiphenyl]
level remaining during the inhalation exposure ([2]; Aroclor 1242 vapor inhalation): barely detectable levels

Clc1ccccc1-c1ccccc1Cl [CB4]
level remaining during the inhalation exposure ([2]; Aroclor 1242 vapor inhalation): barely detectable levels

Clc1ccc(-c2ccccc2Cl)cc1 [CB8, 2,4′-Dichlorobiphenyl]
half-life after inhalation exposure (tissues overall) [2]: 5 to 8 h

Clc1cccc(-c2cccc(Cl)c2)c1 [CB11, 3,3′-dichlorobiphenyl]
C0 (initial concentration) of CB11 in liver [1, 4]: 73.6 ng/g l.w.
C0 (initial concentration) of CB11 in serum [1, 4]: 295 ng/g l.w.
C0 (initial concentration) of CB11 in lung ([1]; first order model fit, lipid weight basis, inhalation 106 μg/m^3 for 2 h): 932 ng/g l.w.
half-life ([1]; liver): 2.1 h
half-life ([1]; lung): 1.9 h
half-life ([1]; serum): 1.8 h

Clc1ccc(-c2ccc(Cl)cc2)cc1 [CB15, 4,4′-dichlorobiphenyl]
half-life after inhalation exposure (tissues overall) [2]: 5 to 8 h

Clc1ccc(-c2ccc(Cl)cc2Cl)cc1 [CB28]
time of peak concentration after exposure ([2]; Aroclor 1242 vapor inhalation, suggests redistribution phase): 1 h

Clc1ccc(Cl)c(-c2c(Cl)ccc(Cl)c2Cl)c1Cl [CB136, 2,2′,3,3′,6′6′-hexachlorobiphenyl]
t½ of initial fast distribution phase [3]: 1.7 to 10.6 h
t½ of subsequent slower elimination phase [3]: 55.2 to 406 h

Clc1cc(Cl)c(-c2cc(Cl)c(Cl)cc2Cl)cc1Cl [CB153]
t½ of initial fast distribution phase [3]: 1.7 to 10.6 h
t½ of subsequent slower elimination phase [3]: 55.2 to 406 h
